Experimental data taken from ChEMBL document CHEMBL1123045, “Synthesis of high specific activity [75Br]- and [77Br]bromperidol and tissue distribution studies in the rat” (J Med Chem, 1985).

Key:
Rattus norvegicus [1] = test: Distribution in rat heart 2 hr after intravenous administration, injected dose/gm; format: ADME, organism-based; settings: in vivo
How it was run: (§1)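 [77Br]Bromperidol at high specific activity (50-100 µCi in 0.1 mL 0.9% NaCl, pH 3) given into the femoral vein of 300-320-g female Sprague-Dawley rats under light ether anesthesia. At each time point, groups of five were decapitated after cardiac-puncture blood sampling. Organs were dissected, blotted, weighed and gamma-counted against an injectate standard. Values are % injected dose/g, mean ± SD, n=5.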

Rattus norvegicus [2] = test: Distribution in rat heart 30 min after intravenous administration, injected dose/gm; format: ADME, organism-based; settings: in vivo, 0.5 h; how it was run: as §1
Rattus norvegicus [3] = test: Distribution in rat liver 30 min after intravenous administration, injected dose/gm; format: ADME, organism-based; settings: in vivo, 0.5 h
How it was run: (§2)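 Female Sprague-Dawley rats (300-320 g) under light ether anesthesia received a single injection of [77Br]-labeled tracer (50-100 µCi in 0.1 mL 0.9% NaCl, pH 3) into the femoral vein. Groups of five were decapitated at set times after a cardiac-puncture blood sample. Organs were dissected, blotted and weighed, and counted in a NaI(Tl) well γ-counter. Values are %ID/g against an injectate standard, mean ± SD (n=5).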

Rattus norvegicus [4] = test: Distribution in rat liver 4 hr after intravenous administration, injected dose/gm; format: ADME, organism-based; settings: in vivo; how it was run: as §2
Rattus norvegicus [5] = test: Distribution in rat liver 5 min after intravenous administration, injected dose/gm; format: ADME, organism-based; settings: in vivo; how it was run: as §2
Rattus norvegicus [6] = test: Distribution in rat liver 6 hr after intravenous administration, injected dose/gm; format: ADME, organism-based; settings: in vivo; how it was run: as §2
Rattus norvegicus [7] = test: Distribution in rat lungs 15 min after intravenous administration, injected dose/gm; format: ADME, organism-based, Lung; settings: in vivo, 0.25 h; how it was run: as §2
Rattus norvegicus [8] = test: Distribution in rat lungs 1 hr after intravenous administration, injected dose/gm; format: ADME, organism-based, Lung; settings: in vivo; how it was run: as §2
Rattus norvegicus [9] = test: Distribution in rat lungs 2 hr after intravenous administration, injected dose/gm; format: ADME, organism-based, Lung; settings: in vivo; how it was run: as §2
Rattus norvegicus [10] = test: Distribution in rat lungs 30 min after intravenous administration, injected dose/gm; format: ADME, organism-based, Lung; settings: in vivo, 0.5 h; how it was run: as §2
Rattus norvegicus [11] = test: Distribution in rat lungs 4 hr after intravenous administration, injected dose/gm; format: ADME, organism-based, Lung; settings: in vivo; how it was run: as §2
Rattus norvegicus [12] = test: Distribution in rat lungs 5 min after intravenous administration, injected dose/gm; format: ADME, organism-based, Lung; settings: in vivo; how it was run: as §2
Rattus norvegicus [13] = test: Distribution in rat lungs 6 hr after intravenous administration, injected dose/gm; format: ADME, organism-based, Lung; settings: in vivo; how it was run: as §2
Rattus norvegicus [14] = test: Distribution in rat lungs 8 hr after intravenous administration, injected dose/gm; format: ADME, organism-based, Lung; settings: in vivo; how it was run: as §2
Rattus norvegicus [15] = test: Distribution in rat muscle 15 min after intravenous administration, injected dose/gm; format: ADME, organism-based, Muscle tissue; settings: in vivo, 0.25 h; how it was run: as §2
Rattus norvegicus [16] = test: Distribution in rat muscle 2 hr after intravenous administration, injected dose/gm; format: ADME, organism-based, Muscle tissue; settings: in vivo; how it was run: as §2
Rattus norvegicus [17] = test: Distribution in rat skin 8 hr after intravenous administration, injected dose/gm; format: ADME, organism-based; settings: in vivo; how it was run: as §2
Rattus norvegicus [18] = test: Distribution in rat spleen 15 min after intravenous administration, injected dose/gm; format: ADME, organism-based; settings: in vivo, 0.25 h; how it was run: as §2
Rattus norvegicus [19] = test: Distribution in rat spleen 2 hr after intravenous administration, injected dose/gm; format: ADME, organism-based; settings: in vivo; how it was run: as §2
Rattus norvegicus [20] = test: Distribution in rat spleen 30 min after intravenous administration, injected dose/gm; format: ADME, organism-based; settings: in vivo, 0.5 h; how it was run: as §2
Rattus norvegicus [21] = test: Distribution in rat spleen 4 hr after intravenous administration, injected dose/gm; format: ADME, organism-based; settings: in vivo; how it was run: as §2
Rattus norvegicus [22] = test: Distribution in rat spleen 6 hr after intravenous administration, injected dose/gm; format: ADME, organism-based; settings: in vivo; how it was run: as §2
Rattus norvegicus [23] = test: Distribution in rat spleen 8 hr after intravenous administration, injected dose/gm; format: ADME, organism-based; settings: in vivo; how it was run: as §2
Rattus norvegicus [24] = test: Distribution in rat uterus 15 min after intravenous administration, injected dose/gm; format: ADME, organism-based; settings: in vivo, 0.25 h; how it was run: as §2
Rattus norvegicus [25] = test: Distribution in rat uterus 2 hr after intravenous administration, injected dose/gm; format: ADME, organism-based; settings: in vivo; how it was run: as §2
Rattus norvegicus [26] = test: Distribution in rat uterus 30 min after intravenous administration, injected dose/gm; format: ADME, organism-based; settings: in vivo, 0.5 h; how it was run: as §2
Rattus norvegicus [27] = test: Distribution in blood of rat 5 min after intravenous administration, injected dose/gm; format: ADME, organism-based; settings: in vivo; how it was run: as §1
Rattus norvegicus [28] = test: Distribution in blood of rat, 15 min after intravenous administration, injected dose/gm; format: ADME, organism-based; settings: in vivo, 0.25 h; how it was run: as §1
Rattus norvegicus [29] = test: Distribution in blood of rat, 1 hr after intravenous administration, injected dose/gm; format: ADME, organism-based; settings: in vivo; how it was run: as §1
Rattus norvegicus [30] = test: Distribution in blood of rat, 2 hr after intravenous administration, injected dose/gm; format: ADME, organism-based; settings: in vivo; how it was run: as §1
Rattus norvegicus [31] = test: Distribution in blood of rat, 30 min after intravenous administration, injected dose/gm; format: ADME, organism-based; settings: in vivo, 0.5 h; how it was run: as §1
Rattus norvegicus [32] = test: Distribution in blood of rat, 4 hr after intravenous administration, injected dose/gm; format: ADME, organism-based; settings: in vivo; how it was run: as §1
Rattus norvegicus [33] = test: Distribution in blood of rat, 6 hr after intravenous administration, injected dose/gm; format: ADME, organism-based; settings: in vivo; how it was run: as §1
Rattus norvegicus [34] = test: Distribution in rat kidney, 8 hr after intravenous administration, injected dose/gm; format: ADME, organism-based; settings: in vivo; how it was run: as §1
Rattus norvegicus [35] = test: Distribution in rat uterus 4 hr after intravenous administration, injected dose/gm; format: ADME, organism-based; settings: in vivo; how it was run: as §2
Rattus norvegicus [36] = test: Distribution in rat uterus 5 min after intravenous administration, injected dose/gm; format: ADME, organism-based; settings: in vivo; how it was run: as §2
Rattus norvegicus [37] = test: Distribution in rat uterus 6 hr after intravenous administration, injected dose/gm; format: ADME, organism-based; settings: in vivo; how it was run: as §2
Rattus norvegicus [38] = test: Distribution in rat uterus 8 hr after intravenous administration, injected dose/gm; format: ADME, organism-based; settings: in vivo; how it was run: as §2
Rattus norvegicus [39] = test: Distribution in rat skin 15 min after intravenous administration, injected dose/gm; format: ADME, organism-based; settings: in vivo, 0.25 h; how it was run: as §2
Rattus norvegicus [40] = test: Distribution in rat skin 1 hr after intravenous administration, injected dose/gm; format: ADME, organism-based; settings: in vivo; how it was run: as §2
Rattus norvegicus [41] = test: Distribution in rat skin 2 hr after intravenous administration, injected dose/gm; format: ADME, organism-based; settings: in vivo; how it was run: as §2
Rattus norvegicus [42] = test: Distribution in rat skin 30 min after intravenous administration, injected dose/gm; format: ADME, organism-based; settings: in vivo, 0.5 h; how it was run: as §2
Rattus norvegicus [43] = test: Distribution in rat skin 4 hr after intravenous administration, injected dose/gm; format: ADME, organism-based; settings: in vivo; how it was run: as §2
Rattus norvegicus [44] = test: Distribution in rat skin 5 min after intravenous administration, injected dose/gm; format: ADME, organism-based; settings: in vivo; how it was run: as §2
Rattus norvegicus [45] = test: Distribution in rat skin 6 hr after intravenous administration, injected dose/gm; format: ADME, organism-based; settings: in vivo; how it was run: as §2
Rattus norvegicus [46] = test: Distribution in rat liver 2 hr after intravenous administration, injected dose/gm; format: ADME, organism-based; settings: in vivo; how it was run: as §1
Rattus norvegicus [47] = test: Distribution in rat muscle 1 hr after intravenous administration, injected dose/gm; format: ADME, organism-based, Muscle tissue; settings: in vivo; how it was run: as §2
Rattus norvegicus [48] = test: Distribution in rat spleen 5 min after intravenous administration, injected dose/gm; format: ADME, organism-based; settings: in vivo; how it was run: as §2
Rattus norvegicus [49] = test: Distribution in rat intestine 4 hr after intravenous administration, injected dose/gm; format: ADME, organism-based; settings: in vivo; how it was run: as §1
Rattus norvegicus [50] = test: Distribution in rat fat 4 hr after intravenous administration, injected dose/gm; format: ADME, organism-based, Adipose tissue; settings: in vivo; how it was run: as §1

Distribution (Rattus norvegicus [1]): 0.46% | Distribution (Rattus norvegicus [2]): 1.07% | Distribution (Rattus norvegicus [3]): 2.5% | Distribution (Rattus norvegicus [4]): 4.08% | Distribution (Rattus norvegicus [5]): 1.03% | Distribution (Rattus norvegicus [6]): 4.16% | Distribution (Rattus norvegicus [7]): 6.29% | Distribution (Rattus norvegicus [8]): 4.19% | Distribution (Rattus norvegicus [9]): 2.1% | Distribution (Rattus norvegicus [10]): 5.8% | Distribution (Rattus norvegicus [11]): 1.59% | Distribution (Rattus norvegicus [12]): 13.6% | Distribution (Rattus norvegicus [13]): 1.24% | Distribution (Rattus norvegicus [14]): 1.14% | Distribution (Rattus norvegicus [15]): 0.32% | Distribution (Rattus norvegicus [16]): 0.15% | Distribution (Rattus norvegicus [17]): 0.14% | Distribution (Rattus norvegicus [18]): 3.29% | Distribution (Rattus norvegicus [19]): 2.69% | Distribution (Rattus norvegicus [20]): 4.43% | Distribution (Rattus norvegicus [21]): 1.92% | Distribution (Rattus norvegicus [22]): 1.76% | Distribution (Rattus norvegicus [23]): 1.86% | Distribution (Rattus norvegicus [24]): 2.24% | Distribution (Rattus norvegicus [25]): 1.07% | Distribution (Rattus norvegicus [26]): 3% | Distribution (Rattus norvegicus [27]): 0.12% | Distribution (Rattus norvegicus [28]): 0.11% | Distribution (Rattus norvegicus [29]): 0.06% | Distribution (Rattus norvegicus [30]): 0.05% | Distribution (Rattus norvegicus [31]): 0.08% | Distribution (Rattus norvegicus [32]): 0.06% | Distribution (Rattus norvegicus [33]): 0.03% | Distribution (Rattus norvegicus [34]): 1.77% | Distribution (Rattus norvegicus [35]): 1.07% | Distribution (Rattus norvegicus [36]): 1.91% | Distribution (Rattus norvegicus [37]): 1.2% | Distribution (Rattus norvegicus [38]): 1.15% | Distribution (Rattus norvegicus [39]): 0.19% | Distribution (Rattus norvegicus [40]): 0.2% | Distribution (Rattus norvegicus [41]): 0.17% | Distribution (Rattus norvegicus [42]): 0.2% | Distribution (Rattus norvegicus [43]): 0.14% | Distribution (Rattus norvegicus [44]): 0.15% | Distribution (Rattus norvegicus [45]): 0.14% | Distribution (Rattus norvegicus [46]): 3.16% | Distribution (Rattus norvegicus [47]): 0.18% | Distribution (Rattus norvegicus [48]): 3.02% | Distribution (Rattus norvegicus [49]): 0.76% | Distribution (Rattus norvegicus [50]): 0.15%
SMILES: O=C(CCCN1CCC(O)(c2ccc(Br)cc2)CC1)c1ccc(F)cc1 [BROMPERIDOL]
